Measurements from ChEMBL document CHEMBL5335836, “Discovery of a new pyrido[2,3-d]pyridazine-2,8-dione derivative as a potential anti-inflammatory agent through COX-1/COX-2 dual inhibition” (RSC Med Chem, 2024).

Columns and labels:
Mus musculus [1] = assay: Anti-inflammatory activity against croton oil induced ear edema Swiss mouse model assessed as edema inhibition at 1.25 mg per ear, TOP measured after 6 hrs relative to control; format: functional
Summary of the method: (§1)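 Male Swiss mice (20–30 g), n=7/group. Croton oil (200 µg/ear in 70% acetone) applied to the inner left ear, with vehicle alone on the right ear. Treatments in 20 µL 70% acetone were then applied topically to the left ear at 0.625 or 1.25 mg/ear, or 1 mg/ear for the reference drug. After 6 h, 6.0 mm ear disks were weighed and % edema inhibition calculated.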

Mus musculus [2] = assay: Anti-inflammatory activity against croton oil induced ear edema Swiss mouse model assessed as edema inhibition at 0.625 mg per ear, TOP measured after 6 hrs relative to control; format: functional; summary of the method: as §1
[3] = Cytotoxicity against mouse L929 cells assessed as reduction in cell viability incubated for 72 hrs by MTT assay; format: toxicity, cell-based
Summary of the method: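 Fibroblasts (CCL-1) were seeded at 2.5 × 10^5 cells/mL in DMEM + 10% FBS and grown 24 h at 37 °C, 5% CO2 to confluence. They were exposed to 100–1000 µM compound for 72 h, then given MTT (2 mg/mL) for 4 h. Formazan was dissolved in DMSO and read at 492 nm. Viability relative to control gave CC50.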

[4] = biological target: T1, Prostaglandin G/H synthase 1 (Ovis aries) (UniProt P05979); assay: Inhibition of ovine COX-1 at 31.25 uM by microplate reader analysis relative to control
T1 sequence (whole entry): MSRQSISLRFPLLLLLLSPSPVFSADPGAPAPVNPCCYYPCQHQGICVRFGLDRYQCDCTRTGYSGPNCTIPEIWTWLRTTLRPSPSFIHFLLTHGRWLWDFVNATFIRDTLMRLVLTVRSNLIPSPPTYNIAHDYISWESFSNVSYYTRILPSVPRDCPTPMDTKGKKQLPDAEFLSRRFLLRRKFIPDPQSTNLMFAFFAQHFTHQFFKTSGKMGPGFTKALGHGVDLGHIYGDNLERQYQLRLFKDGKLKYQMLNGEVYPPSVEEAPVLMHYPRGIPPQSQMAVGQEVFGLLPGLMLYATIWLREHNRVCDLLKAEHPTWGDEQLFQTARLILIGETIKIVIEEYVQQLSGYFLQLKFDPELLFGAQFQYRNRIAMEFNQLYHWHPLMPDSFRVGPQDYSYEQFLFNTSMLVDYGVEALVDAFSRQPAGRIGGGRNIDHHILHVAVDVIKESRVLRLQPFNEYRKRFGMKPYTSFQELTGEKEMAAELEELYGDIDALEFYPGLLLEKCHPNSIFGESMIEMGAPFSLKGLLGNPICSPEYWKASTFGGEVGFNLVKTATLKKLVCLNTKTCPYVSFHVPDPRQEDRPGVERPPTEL
Summary of the method: (§2)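 Kit-based cyclooxygenase inhibitor screen using human recombinant COX-2 or ovine COX-1, run per the manufacturer's procedure. Compound was tested at 1.95 and 31.25 µM. Absorbance was read at 405 nm. % inhibition was derived from %B/B0 on a standard curve.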

[5] = biological target: T1, Prostaglandin G/H synthase 1 (Ovis aries); assay: Inhibition of ovine COX-1 at 1.95 uM by microplate reader analysis relative to control; summary of the method: as §2
[6] = biological target: T2, Prostaglandin G/H synthase 2 (Homo sapiens) (UniProt P35354); assay: Inhibition of human recombinant COX-2 at 31.25 uM by microplate reader analysis relative to control; summary of the method: as §2
T2 sequence (whole entry): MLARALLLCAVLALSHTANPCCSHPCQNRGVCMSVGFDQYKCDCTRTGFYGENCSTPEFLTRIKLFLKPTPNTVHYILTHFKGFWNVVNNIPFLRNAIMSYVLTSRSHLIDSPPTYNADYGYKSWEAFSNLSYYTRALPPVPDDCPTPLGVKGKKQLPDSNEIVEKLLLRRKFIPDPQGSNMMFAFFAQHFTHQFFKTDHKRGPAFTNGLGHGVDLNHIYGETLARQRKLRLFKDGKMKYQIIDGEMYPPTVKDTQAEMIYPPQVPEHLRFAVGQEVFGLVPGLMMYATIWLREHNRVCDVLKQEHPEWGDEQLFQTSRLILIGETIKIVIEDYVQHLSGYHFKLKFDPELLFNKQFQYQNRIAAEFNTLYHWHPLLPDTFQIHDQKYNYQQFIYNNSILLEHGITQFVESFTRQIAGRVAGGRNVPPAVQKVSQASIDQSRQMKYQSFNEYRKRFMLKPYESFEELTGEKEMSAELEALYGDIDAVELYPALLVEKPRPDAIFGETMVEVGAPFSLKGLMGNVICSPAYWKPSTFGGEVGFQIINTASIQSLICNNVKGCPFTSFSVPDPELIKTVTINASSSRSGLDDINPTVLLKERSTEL

[7] = biological target: T2, Prostaglandin G/H synthase 2 (Homo sapiens); assay: Inhibition of human recombinant COX-2 at 1.95 uM by microplate reader analysis relative to control; summary of the method: as §2
Mus musculus [8] = assay: Anti-inflammatory activity against croton oil induced ear edema Swiss mouse model assessed as edema inhibition at 1.00 mg per ear, TOP measured after 6 hrs relative to control; format: functional; summary of the method: as §1

| SMILES | inhibition (INH) (Mus musculus [1]) | inhibition (INH) (Mus musculus [2]) | other results |
| --- | --- | --- | --- |
| N#Cc1cc2c(-c3ccc(Cl)cc3)n[nH]c(=O)c2[nH]c1=O | 50.4% | 49% | – |
| O=C(O)c1cc2c(-c3ccc(Cl)cc3)n[nH]c(=O)c2[nH]c1=O | 75.2% | 65.9% | – |
| CCOC(=O)c1cc2c(-c3ccc([N+](=O)[O-])cc3)n[nH]c(=O)c2[nH]c1=O | – | 64.2% | – |
| O=C(O)c1cc2c(-c3ccc([N+](=O)[O-])cc3)n[nH]c(=O)c2[nH]c1=O | 56.2% | 63.2% | – |
| N#Cc1cc2c(-c3ccc(Cl)cc3)nn(-c3ccccc3)c(=O)c2[nH]c1=O | 81.8% | 62.8% | IC50 at 72 h [3]: 249 µM; inhibition [4]: 30.6%; inhibition [5]: 22.1%; inhibition [6]: 40.3%; inhibition [7]: 20.2% |
| COc1ccc2c(c1)c(CC(=O)O)c(C)n2C(=O)c1ccc(Cl)cc1 [INDOMETHACIN] | – | – | inhibition (INH) (Mus musculus [8]): 98.2% |
| N#Cc1cc2c(-c3ccc([N+](=O)[O-])cc3)nn(-c3ccccc3)c(=O)c2[nH]c1=O | 78.5% | – | – |
